Compound activity as filed in PubChem.
An excerpt weighted towards active compounds, which were near 2.6% of everything screened.
ABHD5-PLIN5 inh – ABHD5-PLIN5 interaction inhibitors, primary screen, cell lysate, split luciferase complementation, luminescence; Perilipin-5 (Homo sapiens) + 1-acylglycerol-3-phosphate O-acyltransferase ABHD5 (Homo …; Split G. princeps luciferase complementation, 4 h; inhibition, % at 4 µM; 360,000 tested, 0.78% active; AID 602281, 2012;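 active = inhibition above the mean inhibition across every tested compound plus 3 SD, cut at about 22% in these data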;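 also: 0% = DMSO only wells and the 100% control is not disclosed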
Target sequence (Q00G26 whole entry, looked up): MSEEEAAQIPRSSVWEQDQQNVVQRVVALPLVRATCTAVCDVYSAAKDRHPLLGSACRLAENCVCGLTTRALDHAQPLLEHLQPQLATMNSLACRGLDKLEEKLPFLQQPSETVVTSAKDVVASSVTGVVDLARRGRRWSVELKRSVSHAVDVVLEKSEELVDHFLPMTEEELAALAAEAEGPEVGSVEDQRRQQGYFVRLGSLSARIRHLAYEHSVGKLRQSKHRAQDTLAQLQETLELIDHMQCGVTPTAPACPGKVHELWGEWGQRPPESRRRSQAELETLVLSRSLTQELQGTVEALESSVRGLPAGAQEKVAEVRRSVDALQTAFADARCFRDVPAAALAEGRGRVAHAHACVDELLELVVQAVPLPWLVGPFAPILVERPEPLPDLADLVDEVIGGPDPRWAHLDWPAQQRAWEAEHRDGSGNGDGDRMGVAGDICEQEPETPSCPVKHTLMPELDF
Target sequence (Q8WTS1 whole entry, looked up): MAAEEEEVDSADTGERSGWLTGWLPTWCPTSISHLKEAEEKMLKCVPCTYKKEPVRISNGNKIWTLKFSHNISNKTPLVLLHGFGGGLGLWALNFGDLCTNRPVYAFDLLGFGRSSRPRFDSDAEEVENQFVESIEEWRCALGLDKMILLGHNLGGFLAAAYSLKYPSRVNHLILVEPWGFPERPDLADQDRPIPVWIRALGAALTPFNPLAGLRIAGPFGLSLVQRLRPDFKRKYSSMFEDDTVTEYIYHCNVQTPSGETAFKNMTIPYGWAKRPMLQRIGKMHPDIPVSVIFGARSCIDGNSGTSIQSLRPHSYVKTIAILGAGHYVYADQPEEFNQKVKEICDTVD
HCV core dimer – inhibitors of HCV core protein dimerization, primary screen, biochemical, TR-FRET, high-throughput; 300,000 tested, 0.33% active; TR-FRET GST/Flag-core106 dimerization, 1536-well; inhibition, % at 5 µM;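 active = inhibition above the mean of all tested compounds plus 3 SD, set per screening campaign, cut at about 45% in these data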
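System – GST-tagged and Flag-tagged HCV core protein residues 1-106 · Repeats – one well for each compound · Technique – TR-FRET 671 and 617 nm emission · Doses – one concentration, 5 µM, in 0.5% DMSO · Times – 4 h, 22.5 °C incubation · Also added – Eu donor and XL665 acceptor anti-tag antibodies · Measure – percent inhibition of core106 dimerization signal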
NadD inh – inhibitors of S. aureus NadD, primary screen, biochemical, colorimetric, uHTS. Nicotinate-nucleotide adenylyltransferase NadD (Staphylococcus aureus N315). purified NadD enzyme, colorimetric absorbance read-out. inhibition, % at 20 µM. 360,000 tested, 0.78% active. AID 602399, 2012; in the data active = inhibition above about 26%
rCAG RNA binder – binders of r(CAG) RNA repeats, primary screen, biochemical, fluorescence | r(CAG) RNA repeat, TO-PRO-1 dye displacement fluorescence | inhibition, % at 3 µM | 370,000 tested, 1.3% active | AID 651821, 2012;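 active = inhibition above the plate cutoff, the mean of all test compounds on that plate plus 3 SD, cut at about 35% in these data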;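 also: 0% = DMSO alone and 100% = 100 µM mitoxantrone as full dye displacement; higher means more dye released from RNA so lower well fluorescence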
rCAG binder conf – small molecules binding CAG repeat RNA – biochemical, fluorescence, confirmation; shares compounds with rCAG RNA binder; r(CAG) RNA repeat, TO-PRO-1 dye displacement fluorescence; inhibition, % at 3 µM; 4,300 tested, 70% active; AID 652065, 2013;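 active = inhibition above a per-plate cutoff, the mean inhibition of sample wells plus 3 SD, cut at about 35% in these data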;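 also: loss of TO-PRO-1 fluorescence as compound displaces dye from 1x1 AA loop RNA; 0% = DMSO only wells and 100% = 100 µM mitoxantrone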
DNA CAG counter – displacement of TO-PRO-1 from CAG DNA duplex, counter-screen for rCAG RNA repeat binder project, biochemical, fluorescence, TO-PRO-1 dye, d(CAG) DNA oligo; AID 652068, 2013; d(CAG) DNA oligo TO-PRO-1 dye displacement; inhibition, % at 3 µM; 4,300 tested, 94% active; shares compounds with rCAG RNA binder;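 active = inhibition above its plate's cutoff, the mean test-well inhibition plus 3 SD, cut at about 4.8% in these data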;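 also: 0% = DNA dye mix with DMSO and 100% = 100 µM mitoxantrone; hits displace the dye from DNA and so lower well fluorescence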
dCAG dye DR – inhibitors of DNA CAG/GTC TO-PRO-1 complex, dose response, counter-screen for rCAG RNA repeat binder project, biochemical, fluorescence, TO-PRO-1 dye. AID 686960, 2013. IC50, µM. 250 tested, 20% active. DNA CAG/GTC duplex TO-PRO-1 dye displacement fluorescence. shares compounds with rCAG RNA binder; in the data active = IC50 below about 10 µM
The depositor's hits bear a star; i = inactive; nt = no result shown.

SMILES	ABHD5-PLIN5 inh	HCV core dimer	NadD inh	rCAG RNA binder	rCAG binder conf	DNA CAG counter	others
COc1ccccc1NS(=O)(=O)c1ccc(O)c(C(=O)OCC(=O)c2ccc(Cl)cc2Cl)c1	1	9	7	17	nt	nt
C/C(=N\NC(=O)c1cccc([N+](=O)[O-])c1)c1ccco1	2	-6	-6	0	nt	nt
COc1cc(/C=C2\C(=O)N(c3ccc(NC(C)=O)cc3)N=C2c2ccccc2)ccc1O	-30	-11	16	83*	70*	31*	dCAG dye DR=i
Cc1c(CC(=O)O)c(=O)oc2cc3oc4c(c3cc12)CCCC4	1	2	-7	8	nt	nt
Cc1ccc(-c2nn(CCC(=O)O)cc2/C=C\C(=O)c2ccc(Br)cc2)cc1	8	10	-2	68*	74*	32*	dCAG dye DR=i
Cc1cc(NS(=O)(=O)c2ccc(NC(=S)NC(=O)/C=C/c3ccccc3)cc2)no1	-3	5	7	71*	47*	17*
Cc1ccccc1-c1cc2nc(-c3ccc([N+](=O)[O-])cc3)cc(=O)n2[nH]1	-2	2	22	4	nt	nt
COC(=O)CC1=NN(c2ccc(OC)cc2)C(=O)/C1=C\c1ccc(Cl)cc1	-5	11	21	68*	83*	41*
COc1cccc(OCC(=O)Nc2cc(NC(=O)COc3cccc(OC)c3)cc(C(=O)O)c2)c1	-1	1	8	55*	53*	18*
COc1ccc(C(=O)CSc2nnc(-c3ccco3)c(-c3ccco3)n2)cc1	-1	nt	21	51*	49*	22*
O=[N+]([O-])c1cccc(NC(=S)Nc2nc(-c3ccccc3Cl)cs2)c1	-16	6	19	39*	36*	28*
O=C(COc1ccccc1[N+](=O)[O-])Nc1cccc(C(=O)Nc2ccccc2C(=O)O)c1	8	17	5	69*	80*	45*
Cc1ccc(S(=O)(=O)N2[C@@H](c3ccc(Cl)cc3)C(C(=O)O)=CC[C@H]2c2cccc(Cl)c2)cc1	7	2	4	13	nt	nt
O=c1[nH]c2ccc(S(=O)(=O)N3CCCC3)cc2o1	nt	nt	nt	2	nt	nt
Cc1ccc(/C=c2\s/c(=C(/C#N)C(=O)N3CCCC3)n(Cc3ccco3)c2=O)s1	20	24	24	35*	12	10*
O=C1NC(=S)S/C1=C\c1ccc(SCc2ccccc2)o1	-1	2	9	82*	79*	43*
S=C(NCCCN1CCOCC1)N1CCN(c2nc(-c3ccccc3)cs2)CC1	14	-4	-7	-5	nt	nt
COc1cccc(NS(=O)(=O)c2ccc3c(c2)C2C=CCC2C(c2ccc(C(=O)O)cc2)N3)c1 (configuration not stated)	18	11	20	96*	90*	62*
CCCSc1nnc(NC(=O)CSc2sc3c(O)cc(=O)[nH]c3c2C#N)s1	0	-15	-10	65*	80*	46*
Cc1cc(NS(=O)(=O)c2ccc(NC(=O)/C=C/c3cccc(Cl)c3)cc2)no1	-3	14	6	61*	49*	17*
COCCNC(=O)C1CCC(Cn2c(=S)[nH]c3ccccc3c2=O)CC1 (configuration not stated)	-2	-10	-2	-6	nt	nt
COCCCNC(=O)C[C@@H]1C[C@@]2(C(=O)OC)CCCCC=C2N(Cc2ccc(Cl)cc2Cl)C1=O	2	nt	-4	2	nt	nt
O=C(c1c(O)cc(O)cc1O)C1c2c(cc(O)c3c2O[C@H](c2ccc(O)cc2)[C@@H](O)C3)OC1c1ccc(O)cc1 (some centres not stated)	8	nt	2	37*	45*	16*
COc1ccc(NC(=O)CSc2nnc(-c3ccccc3)n2Cc2ccco2)cc1OC	1	3	-2	1	nt	nt
C=CCNc1nc(-c2sc(NC(=O)C(C)(C)C)nc2C)c(-n2cc(-c3ccccc3)nn2)s1	-11	nt	17	8	nt	nt
SMILES	ABHD5-PLIN5 inh	HCV core dimer	NadD inh	rCAG RNA binder	rCAG binder conf	DNA CAG counter	others
COc1ccc(C)cc1NC(=S)NNC(=O)c1c(Br)cnn1C	2	1	-10	54*	25	4.4*
CC(=O)NC(c1ccccc1)c1cc(Cl)c2cccnc2c1O (configuration not stated)	7	-3	1	0	nt	nt
COc1ccc(Cl)cc1Nc1nc(-c2sc(NC(=O)CC(C)C)nc2C)cs1	-20	-4	23	36*	21	14*
Fc1ccccc1-c1n[nH]c(=S)n1N=Cc1cccc(OCc2ccccc2)c1	nt	nt	nt	73*	64*	24*
COc1cc(C)nc(NCc2ccccc2)n1	-4	3	-2	0	nt	nt
COc1ccc(CN2CCC(CNC(=O)NC3CCCC3)CC2)cc1	nt	nt	nt	-1	nt	nt
O=C(C1CCCN1S(=O)(=O)c1ccc(Cl)s1)N1CCc2ccccc2C1 (configuration not stated)	nt	nt	nt	3	nt	nt
O=C(CNC(=O)C(c1ccccc1)c1ccccc1)N/N=C/c1ccc(O)c([N+](=O)[O-])c1	5	-3	4	44*	22	4.7*
COc1cccc(-c2sc3ccccc3c2-c2ccc(OCCN3CCCC3)cc2)c1	17	nt	7	2	nt	nt
O=S(=O)(Nc1nc2ccccc2nc1NCC1CCCO1)c1cccc(Cl)c1 (configuration not stated)	3	8	3	54*	40*	10*
Cc1ccc(S(=O)(=O)n2ccc3c(OCCOCCNCc4ccc(F)cc4)cccc32)cc1	3	-8	0	5	nt	nt
CC(C)C(=O)Nc1cccc(C(=O)Nc2ccccc2C(=O)O)c1	0	0	-5	8	nt	nt
CCOC1=C/C(=C/c2c(N)n3nc(-c4ccccc4)sc3nc2=O)C=CC1=O	4	nt	43*	49*	59*	25*
C[C@H]1[C@H](c2ccccc2)Oc2cccc(NCCc3ccccc3)c2S(=O)(=O)N1Cc1cccc(F)c1	nt	nt	nt	5	nt	nt
